# What was measured:
# [1] = system: Enterococcus faecalis; assay: Compound was tested for inhibition of the […] organism Streptococcus faecalis MGH-2; assay type: functional
# Procedure, shortened: (§1)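 MICs read in standard microdilution (microtitration) format against a panel of 10 bacterial organisms; values in µg/mL.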
# [2] = system: Mus musculus; assay: Compound was evaluated for protective dose against the Streptococcus pneumoniae SV-1 lethal infection following po administration; assay type: functional; settings: read-out: PD50
# Procedure, shortened: (§2)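 Female Charles River CD-1 mice (18–22 g) were challenged intraperitoneally with an estimated 100 median lethal dose in tryptic soy broth. Single doses, in a twofold rising series, were given at the same time as challenge: subcutaneously as aqueous solution, or orally by gavage in 5% gum acacia. Survival in groups of eight mice per dose gave PD50 (mg/kg) by log probit.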
# [3] = system: Mus musculus; assay: Compound was evaluated for protective dose against Streptococcus pneumoniae SV-1 lethal infection following sc administration; assay type: functional; settings: read-out: PD50; procedure, shortened: as §2
# [4] = target: DNA gyrase (Escherichia coli) (UniProt P0AES6+P0AES4); assay: Inhibition of DNA gyrase of Escherichia coli H560 cells
# Procedure, shortened: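 DNA gyrase purified from Escherichia coli H560 cells. Cleavage assay: drug-gyrase-DNA complex denatured, converting closed circular DNA to linear DNA. Linear DNA resolved by gel electrophoresis and stained with ethidium bromide. Value is the minimum drug concentration (µg/mL) giving linear DNA at an intensity relative to oxolinic acid at 10 µg/mL. Aqueous drug stocks made up in 0.1 N NaOH or KOH.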
# [5] = system: Escherichia coli; assay: Compound was tested for inhibition of the gram-negative organism Escherichia coli H560; assay type: functional; procedure, shortened: as §1
# [6] = system: Streptococcus pyogenes; assay: Compound was tested for inhibition of the […] organism Streptococcus pyogenes C203.; assay type: functional; procedure, shortened: as §1
# [7] = system: Pseudomonas aeruginosa; assay: Compound was tested for inhibition of the gram-negative organism Pseudomonas aeruginosa UI-18; assay type: functional; procedure, shortened: as §1
# [8] = system: Escherichia coli; assay: Compound was tested for inhibition of the gram-negative organism Escherichia coli vogel; assay type: functional; procedure, shortened: as §1
# [9] = system: Enterobacter cloacae; assay: Compound was tested for inhibition of the gram-negative organism […] HA 2646; assay type: functional
# [10] = system: Mus musculus; assay: Compound was evaluated for protective dose against the […] UC-76 lethal infection following po administration in mouse; assay type: functional; settings: read-out: PD50
# Procedure, shortened: (§3)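 Acute lethal systemic infection in female Charles River CD-1 mice (18–22 g), challenged intraperitoneally with an estimated 100 median lethal dose in 5% hog gastric mucin. Single doses in a twofold rising series were given with the challenge, sc as aqueous solution or po by gavage in 5% gum acacia. PD50 (mg/kg) was estimated by log probit from survival of eight mice per dose.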
# [11] = system: Staphylococcus aureus; assay: Compound was tested for inhibition of the […] organism […] H228.; assay type: functional; procedure, shortened: as §1
# [12] = system: Mus musculus; assay: Compound was evaluated for protective dose against the […] UC-76 lethal infection following sc administration in mouse; assay type: functional; settings: read-out: PD50; procedure, shortened: as §3
# [13] = system: Providencia rettgeri; assay: Compound was tested for inhibition of the gram-negative organism Providencia rettgeri H1771; assay type: functional; procedure, shortened: as §1
# [14] = system: Staphylococcus aureus; assay: Compound was tested for inhibition of the […] organism […] UC-76.; assay type: functional; procedure, shortened: as §1
# [15] = system: Klebsiella pneumoniae; assay: Compound was tested for inhibition of the gram-negative organism Klebsiella pneumoniae MGH-2; assay type: functional; procedure, shortened: as §1
# [16] = system: Mus musculus; assay: Compound was evaluated for protective dose against the Escherichia coli vogel lethal infection following peroral administration in mouse; assay type: functional; settings: po, read-out: PD50; procedure, shortened: as §3
# [17] = system: Mus musculus; assay: Compound was evaluated for protective dose against the Escherichia coli vogel lethal infection following sc administration in mouse; assay type: functional; settings: read-out: PD50; procedure, shortened: as §3
# [18] = system: Streptococcus pneumoniae; assay: Compound was tested for inhibition of the […] organism Streptococcus pneumoniae SV-1; assay type: functional; procedure, shortened: as §1
SMILES,MIC [1] [µg/mL],ED50 [2] [mg/kg],ED50 [3] [mg/kg],Min concentration [4] [µg/mL],MIC [5] [µg/mL],MIC [6] [µg/mL],MIC [7] [µg/mL],MIC [8] [µg/mL],MIC [9] [µg/mL],ED50 [10] [mg/kg],MIC [11] [µg/mL],ED50 [12] [mg/kg],MIC [13] [µg/mL],MIC [14] [µg/mL],MIC [15] [µg/mL],ED50 [16] [mg/kg],ED50 [17] [mg/kg],MIC [18] [µg/mL]
CCn1cc(C(=O)O)c(=O)c2cc(F)c(N3CCNCC3)nc21 [ENOXACIN],3.1,> 200,> 100,5,0.1,12.5,1.6,0.2,0.2,12,1.6,10,0.1,0.4,0.2,3,2,–
CCNCC1CCN(c2c(F)cc3c(=O)c(C(=O)O)cn(CC)c3c2F)C1 (configuration not stated) [MERAFLOXACIN],0.1,20,4.4,2.5,0.1,0.1,1.6,0.1,0.2,2.8,0.1,1.6,0.4,0.05,0.2,12,1.7,0.1
CCn1cc(C(=O)O)c(=O)c2ccc(C)nc21 [NALIDIXIC ACID],> 100,> 100,> 100,50,6.3,> 100,> 100,3.1,6.3,> 100,100,> 100,6.3,25,6.3,45,26,–
